Among the data in ChEMBL document CHEMBL1135621, “Development of novel EDG3 antagonists using a 3D database search and their structure-activity relationships” (J Med Chem, 2002) are inhibition values, retold here.

Sequence of Sphingosine 1-phosphate receptor 3 (Homo sapiens) (Q99500 whole entry): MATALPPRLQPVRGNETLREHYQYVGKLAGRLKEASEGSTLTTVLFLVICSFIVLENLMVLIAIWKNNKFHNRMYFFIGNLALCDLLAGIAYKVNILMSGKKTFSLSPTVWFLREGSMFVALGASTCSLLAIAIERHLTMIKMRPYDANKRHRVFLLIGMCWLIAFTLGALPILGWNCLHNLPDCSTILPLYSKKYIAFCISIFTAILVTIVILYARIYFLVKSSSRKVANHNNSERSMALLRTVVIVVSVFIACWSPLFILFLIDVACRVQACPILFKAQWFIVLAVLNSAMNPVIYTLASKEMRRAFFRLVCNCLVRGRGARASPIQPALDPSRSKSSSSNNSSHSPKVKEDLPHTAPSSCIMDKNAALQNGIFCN

The target in this experiment is Sphingosine 1-phosphate receptor 3 (Homo sapiens) (UniProt Q99500). As to the kind of experiment: Inhibitory effect towards Sphingosine 1-phosphate receptor Edg-3 (EDG3). Conditions: concentration not given here. More on the design: concentration or dose not given beside the values. The procedure, abridged:
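Hela cells transfected with human EDG3 cDNA, seeded in DMEM/10% FBS for 24 h at 37 °C, then in MEM for 24 h. Cells are loaded with 5 µM Calcium Green-1 AM in D-PBS(+) for 60 min, given 10 µM test compound for 5 min, then challenged with 1 µM S1P. Fluorescence (ex 485/em 535 nm) is read every 3 s for 30 s. Inhibition (%) is the RFU difference versus the 0.1% DMSO control, averaged over triplicate wells, run on three separate days.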
`CCCCCCCCCC1NC(C(=O)O)CCS1` (stereo not drawn) came in with an inhibition of 6.9%.
The compound `CCCCCCCCCCCCCC1NC(C(=O)O)CS1` (stereo not drawn) returned an inhibition of 6.6%.
`CCCCCCCCCCC[C@H]1N[C@H](C(=O)O)CS1`: the inhibition stood at 37.6%.
Under `CCCCCCCCCC1NC(C(=O)O)CS1` (stereo not drawn) stands 14.8%; under `CCCCCCCCCCCCC1NC(C(=O)O)CCS1` (stereo not drawn), 0.3%; under `CCCCCCCCCCCCC1NC(C(=O)O)CS1` (stereo not drawn), 15.9%.
The result for `CCCCCCCc1cccc(C2N[C@H](C(=O)O)CS2)c1` (stereo partly drawn) reads 43.4%.
Turning to `CCCCCCCCCCCC1NC(C(=O)O)CCS1` (stereo not drawn), the inhibition was 9.4%.
Under `CCCCCCCCCCC1NC(C(=O)O)CS1` (stereo not drawn) stands 26.4%; under `CCCCCCCc1ccc(C2N[C@H](C(=O)O)CS2)cc1` (stereo partly drawn), 42.9%.
The result for `CCCCCc1ccc(C2N[C@H](C(=O)O)CS2)cc1` (stereo partly drawn) reads 13%; that for `CCCCCCCCCCC1NC(C(=O)O)CCS1` (stereo not drawn), 9.3%.
Under `CCCCCCC1NC(C(=O)O)CS1` (stereo not drawn) stands 0%; under `CCCCCCCCCCCCCC1NC(C(=O)O)CCS1` (stereo not drawn), 5.9%.
`CCCCCCCCCc1ccc(C2N[C@H](C(=O)O)CS2)cc1` (stereo partly drawn) had an inhibition of 21.9%.
Under `CCCCCc1cccc(C2N[C@H](C(=O)O)CS2)c1` (stereo partly drawn) stands 9.9%.
In turn, `CCCCCCCCCC[C@H]1N[C@H](C(=O)O)CS1` gave an inhibition of 34.5%.
The result for `CCCCCCCCCc1cccc(C2N[C@H](C(=O)O)CS2)c1` (stereo partly drawn) reads 37.2%.

The term inhibition denotes the share of the control response that was lost under treatment.
